This is an account of results in ChEMBL document CHEMBL2177103, “Discovery of diverse human dihydroorotate dehydrogenase inhibitors as immunosuppressive agents by structure-based virtual screening” (J Med Chem, 2012).

A value given as a limit tells only on which side of the number the result lay.

The nature of assay [1]: Immunosuppressive activity in ICR mouse B cells assessed as inhibition of LPS-stimulated cell proliferation after 72 hrs by MTT assay. Type of assay: functional, cell-based. (Formazan colour is commonly taken as a measure of viable cells.)
Assay [2] is described as follows: Immunosuppressive activity in mouse T cells assessed as inhibition of two way mixed lymphocyte reaction after 4 days by MTT assay. Type of assay: functional, cell-based. The note with it: T-cell, 96 h.
Assay [3] has as its system Jurkat. Briefly: Cytotoxicity against human Jurkat cells after 4 days by MTT assay. Type of assay: cell-based. The conditions noted are these: 96 h.
Assay [4] concerns the target Dihydroorotate dehydrogenase (quinone), mitochondrial (Homo sapiens, UniProt Q02127). The experiment in a line: Inhibition of human DHODH expressed in Escherichia coli BL21(DE3) using L-dihydroorotate as substrate after 10 mins by DCIP dye reduction assay.
Assay [5] concerns the target T1, Dihydroorotate dehydrogenase (Plasmodium falciparum) (UniProt Q54A96).
T1 sequence (whole entry): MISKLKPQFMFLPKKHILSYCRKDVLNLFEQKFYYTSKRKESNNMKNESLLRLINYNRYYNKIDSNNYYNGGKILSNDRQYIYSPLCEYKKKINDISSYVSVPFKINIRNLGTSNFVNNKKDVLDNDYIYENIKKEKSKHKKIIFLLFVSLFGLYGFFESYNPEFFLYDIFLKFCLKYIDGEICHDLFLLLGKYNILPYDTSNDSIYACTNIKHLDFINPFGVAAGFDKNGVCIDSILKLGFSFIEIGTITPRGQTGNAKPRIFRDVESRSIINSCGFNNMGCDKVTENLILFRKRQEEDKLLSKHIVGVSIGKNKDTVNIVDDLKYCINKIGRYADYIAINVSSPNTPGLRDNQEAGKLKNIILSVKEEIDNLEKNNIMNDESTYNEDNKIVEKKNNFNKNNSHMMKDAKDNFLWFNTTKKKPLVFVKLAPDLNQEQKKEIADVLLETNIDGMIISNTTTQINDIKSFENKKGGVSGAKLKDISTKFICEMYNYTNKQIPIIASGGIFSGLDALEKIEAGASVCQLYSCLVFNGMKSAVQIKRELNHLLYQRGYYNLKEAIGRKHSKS
The experiment in a line: Inhibition of Plasmodium falciparum DHODH expressed in Escherichia coli BL21 (DE3) using L-dihydroorotate as substrate at 10 uM after 10 mins by DCIP dye reduction assay. In short, it runs like this:
(§1)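 DCIP reduction read as absorbance decrease at 600 nm over 5 min. Enzyme preincubated 10 min with compound (DMSO stock diluted in assay buffer); reaction started with dihydroorotate, 500 μM final.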

Assay [6] has as its target T2, Dihydroorotate dehydrogenase (Plasmodium falciparum, UniProt Q54A96).
T2 sequence (Q54A96 whole entry): T1 sequence (whole entry)
Briefly: Inhibition of Plasmodium falciparum DHODH expressed in Escherichia coli BL21 (DE3) using L-dihydroorotate as substrate after 10 mins by DCIP dye reduction assay. In short, it runs like this: as §1

In assay [7] the test system is Jurkat. The experiment in a line: Selectivity ratio of IC50 for human Jurkat cells to IC50 for ICR mouse B cells.
The subject of another assay is T-cell. Briefly: Selectivity ratio of IC50 for mouse T cells to IC50 for ICR mouse B cells. The assay is classed as functional.

Sequence of Dihydroorotate dehydrogenase (quinone), mitochondrial (Q02127 whole entry): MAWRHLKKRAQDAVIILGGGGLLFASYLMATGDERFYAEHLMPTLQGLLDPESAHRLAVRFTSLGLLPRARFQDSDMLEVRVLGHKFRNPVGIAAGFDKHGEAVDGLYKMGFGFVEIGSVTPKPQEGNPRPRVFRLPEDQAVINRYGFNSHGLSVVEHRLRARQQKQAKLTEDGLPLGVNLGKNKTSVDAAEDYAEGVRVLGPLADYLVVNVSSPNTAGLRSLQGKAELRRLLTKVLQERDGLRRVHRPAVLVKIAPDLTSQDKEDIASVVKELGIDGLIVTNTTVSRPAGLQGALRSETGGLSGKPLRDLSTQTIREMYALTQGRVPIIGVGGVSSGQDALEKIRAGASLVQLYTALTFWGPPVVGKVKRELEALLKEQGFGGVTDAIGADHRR

In the case of `C/C(O)=C(\C#N)C(=O)Nc1ccc(C(F)(F)F)cc1` [TERIFLUNOMIDE], the concentration for half-maximal inhibition (IC50) (commonly the concentration at which inhibition is half-maximal) in assay [1] stood at 4.07 µM; in assay [2], 48 µM; in the assay with Jurkat [3], 26.7 µM.

Take `Brc1ccc(-c2csc(N/N=C/c3ccccc3)n2)cc1`: the IC50 in assay [1] is above 100 µM; in assay [2], above 100 µM; in assay [4], 3.3 µM; in the assay on Jurkat [3], 1.07 µM. Besides, in assay [5], the inhibition (as a rule, the percentage by which the read-out fell short of the control) was below 20%.

`CC1=NN(c2ccccc2)C(=O)/C1=C/c1ccc(-c2cccc(C(=O)O)c2)o1`: the IC50 is above 100 µM in assay [1], 73.5 µM in assay [2], 2.74 µM in assay [4] and above 100 µM with Jurkat [3]. The compound also yielded an inhibition in assay [5] below 20%.

`Cc1ccc(C)c(/N=C/c2cccc(O)c2O)c1` gave an IC50 in assay [4] of 17.8 µM. Moreover, the inhibition in assay [5] is below 20%.

As to `C/C=C/C[C@@H](C)[C@@H](O)[C@H]1C(=O)N[C@@H](CC)C(=O)N(C)CC(=O)N(C)[C@@H](CC(C)C)C(=O)N[C@@H](C(C)C)C(=O)N(C)[C@@H](CC(C)C)C(=O)N[C@@H](C)C(=O)N[C@H](C)C(=O)N(C)[C@@H](CC(C)C)C(=O)N(C)[C@@H](CC(C)C)C(=O)N(C)[C@@H](C(C)C)C(=O)N1C` [CYCLOSPORINE], the IC50 with Jurkat [3] is above 10 µM.

For `COC(=O)c1ccc(Nc2nc(-c3ccc(Cl)cc3)c(C)s2)cc1`, the IC50 in assay [1] turned out to be 13 µM; in assay [2], 13.3 µM; in assay [4] it was 1.27 µM; with Jurkat [3], 15.7 µM. The compound further had an inhibition in assay [5] below 20%.

For the compound `O=c1cc(-c2ccc(O)c(O)c2)oc2ccccc12`, the IC50 was determined as 12.4 µM in assay [4] and 9.48 µM in assay [6].

Turning to `O=C(Nc1nc2ccccc2s1)c1ccc(Cl)cc1Cl`, the IC50 in assay [1] was 19.9 µM; in assay [2], 58.5 µM; in assay [4], 1.83 µM; in assay [6], 4.67 µM; in the assay with Jurkat [3] it was above 100 µM.

For the compound `COc1cccc(C(=O)Nc2nc3ccccc3s2)c1`, the IC50 was 16.1 µM in assay [1], above 100 µM in assay [2], 6.83 µM in assay [4] and above 100 µM in the assay on Jurkat [3]. Moreover, in assay [5], the inhibition is below 20%.

As to `CCc1cccc(NC(=O)/C=C/c2ccc(Cl)c(Cl)c2)c1`, the IC50 amounted to 11.2 µM in assay [1], 8.38 µM in assay [2], 0.55 µM in assay [4] and 30.1 µM in the assay with Jurkat [3]. The compound further showed an inhibition in assay [5] below 20%.

As for `O=C(Nc1nc2ccccc2s1)c1cccc(C(Cl)(Cl)Cl)c1`, the IC50 worked out at 8.74 µM in assay [1]; 25.4 µM in assay [2]; 0.34 µM in assay [4]; 1.93 µM in assay [6]; 43.5 µM in the assay with Jurkat [3].

In assay [4], `c1ccc2c(c1)Nc1nc3ccccc3nc1O2` came in with a concentration for half-maximal inhibition (IC50) of 18.3 µM. In assay [5], the inhibition was below 20%.

In the case of `Oc1ccc(/C=N/c2cccc3ccccc23)c(O)c1`, the IC50 is 11.3 µM in assay [1], 23.6 µM in assay [2], 0.78 µM in assay [4] and 26.3 µM with Jurkat [3]. The compound also had an inhibition in assay [5] below 20%.

On to `Oc1ccc(/N=C/c2ccc3ccccc3c2)cc1`, for which the IC50 in assay [1] turned out to be 9.93 µM; in assay [2], 9.45 µM; in assay [4] it was 3.96 µM; in the assay on Jurkat [3], 45.7 µM. Further, the inhibition in assay [5] was below 20%.

In assay [4], `O=C(O)c1ccc(/C=N/c2cccc3ccccc23)cc1` came in with an IC50 of 15.6 µM. Further, in assay [5], the inhibition is below 20%.

Regarding `O=Cc1ccccc1/C=N/Nc1nc(-c2ccccc2)cs1`, the IC50 in assay [1] is 14 µM; in assay [2], 12.4 µM; in assay [4] it was 0.11 µM; with Jurkat [3] it was above 100 µM. This compound also had an inhibition in assay [5] below 20%.

In the case of `CC(=O)c1sc(Nc2ccc(C)c(Cl)c2)nc1C`, the IC50 in assay [1] came out at 4.65 µM; in assay [2], 9.58 µM; in assay [4] it was 0.93 µM; in assay [6] it was 0.76 µM; with Jurkat [3], 5.39 µM.

Turning to `O=C(/C=C/c1ccc(O)c(C(=O)O)c1)c1ccc(Cl)cc1`, the IC50 was 1.78 µM in assay [1], 30.2 µM in assay [2], 6.06 µM in assay [4] and 45.7 µM in the assay with Jurkat [3]. Further, the “Ratio IC50” value with Jurkat [7] turned out to be 26; in the assay with T-cell, 17. The compound further had an inhibition in assay [5] below 20%.

In assay [4], `Cc1ccccc1C(=O)Nc1cc(Cl)c(O)c(Cl)c1` registered an IC50 of 16.1 µM. In assay [5], this compound registered an inhibition below 20%.

As for `O=C(/C=C/c1ccc(F)cc1)Nc1ccccn1`, the IC50 in assay [4] was found to be 13 µM. For the same compound, the inhibition in assay [5] is below 20%.
